pIC50: −log10 of the molar value. Activity calls are given as the source filed them. The calls are words filed in the database; no cut-off is given here.
Key:
[1] = molecular target: Acetylcholinesterase (Homo sapiens, UniProt P22303); test: Inhibition of AChE (unknown origin) using acetylthiocholine iodide as substrate prewarmed for 10 mins followed by substrate addition measured after 15 mins by DTNB assay
Procedure, shortened: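 Purified AChE at 0.005 unit per well in 50 mM Na2HPO4, pH 7.7. Test compound at 0.5 mM per well, read at 405 nm, then preincubated 10 min at 37 °C. Started with acetylthiocholine iodide and DTNB (each 0.5 mM per well). Absorbance at 405 nm after 15 min at 37 °C. Eserine reference, triplicate; % inhibition versus control, IC50 by kinetics fitting.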

[2] = molecular target: Beta-secretase 1 (Homo sapiens, UniProt P56817); test: Inhibition of BACE1 (unknown origin) expressed in baculovirus expression system using Rh-EVNLDAEFKQuencher peptide substrate incubated for 90 mins by FRET assay
Beta-secretase 1, sequence (P56817 whole entry): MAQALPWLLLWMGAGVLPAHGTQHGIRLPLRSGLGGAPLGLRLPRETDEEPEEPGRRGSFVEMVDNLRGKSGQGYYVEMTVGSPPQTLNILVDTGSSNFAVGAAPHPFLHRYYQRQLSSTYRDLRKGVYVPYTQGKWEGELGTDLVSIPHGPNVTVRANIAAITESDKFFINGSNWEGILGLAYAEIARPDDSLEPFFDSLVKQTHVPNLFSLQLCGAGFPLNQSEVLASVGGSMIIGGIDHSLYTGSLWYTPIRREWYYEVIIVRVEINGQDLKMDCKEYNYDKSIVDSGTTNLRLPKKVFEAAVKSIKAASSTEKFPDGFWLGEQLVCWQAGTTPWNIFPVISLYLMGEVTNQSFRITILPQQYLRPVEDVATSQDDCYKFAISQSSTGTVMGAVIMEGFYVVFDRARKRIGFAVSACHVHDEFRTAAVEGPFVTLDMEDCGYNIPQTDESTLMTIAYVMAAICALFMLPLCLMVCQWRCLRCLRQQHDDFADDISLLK

[3] = Genotoxicity in human SH-SY5Y cells assessed as mean nuclear abnormalities measured per 1000 cells at 100 ug/ml incubated for 24 hrs by Hoechst 33258 staining based fluorescent microscopy (reference value: 0.016 +/- 0.007); type: toxicity, cell-based; details: dose 100 µg/ml
[4] = Genotoxicity in human SH-SY5Y cells assessed as nuclear abnormalities by measuring total notched mutations at 100 ug/ml incubated for 24 hrs by Hoechst 33258 staining based fluorescent microscopy (reference value: 5); type: toxicity, cell-based; details: dose 100 µg/ml
[5] = Genotoxicity in human SH-SY5Y cells assessed as nuclear abnormalities by measuring total micronucleus at 100 ug/ml incubated for 24 hrs by Hoechst 33258 staining based fluorescent microscopy (reference value: 6); type: toxicity, cell-based; details: dose 100 µg/ml
[6] = tested on: SH-SY5Y; test: Neuroprotective activity against amyloid beta 1-42-treated human SH-SY5Y cells assessed as decrease in beta-secretase activity measured per mg protein incubated for 30 mins by microplate reader analysis (reference value: 54.35 +/- 4.34 RFU); type: functional; details: 0.5 h
[7] = tested on: SH-SY5Y; test: Neuroprotective activity against amyloid beta 1-42-treated human SH-SY5Y cells assessed as increase in cell viability at 25 ug/ml incubated for 24 hrs by MTT assay relative to control; details: dose 25 µg/ml
[8] = Genotoxicity in human SH-SY5Y cells assessed as nuclear abnormalities by measuring total lobbed nucleus at 100 ug/ml incubated for 24 hrs by Hoechst 33258 staining based fluorescent microscopy (reference value: 5); type: toxicity, cell-based; details: dose 100 µg/ml
[9] = tested on: SH-SY5Y; test: Antialzheimer activity against RA/BDNF-treated human SH-SY5Y cells assessed as cell viability at 12.5 to 100 ug/ml incubated for 24 hrs by MTT assay; type: functional, cell-based; details: dose 12.5-100 µg/ml
Procedure, shortened: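 SH-SY5Y grown in DMEM:F12 with 10% FBS at 37 °C, 5% CO2. Differentiated with 10 µM retinoic acid to day 8 (3% FBS medium refreshed every 2 days), then 25 nM BDNF for 5 days. Compound exposure, then MTT for 3 h at 37 °C. Formazan dissolved in DMSO, absorbance at 570 nm. 1.0% Triton X-100 as control.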

[10] = tested on: SH-SY5Y; test: Neuroprotective activity against amyloid beta 1-42-treated human SH-SY5Y cells assessed as reduction in beta amyloid aggregation by Congo Red dye based analysis; type: functional, cell-based
Procedure, shortened: (§1)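 SH-SY5Y differentiated with RA then BDNF. Aβ1-42 pre-fibrillized at 20 µM in medium for 24 h, then 20 µM added with compounds for 24 h. Cells fixed in 4% paraformaldehyde at 4 °C for 30 min. Stained with 1 µM Congo red for 1 h in the dark, washed with PBS, dye extracted into DMSO, absorbance at 497 nm.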

[11] = tested on: SH-SY5Y; test: Neuroprotective activity against amyloid beta 1-42-treated human SH-SY5Y cells assessed as decrease in AChE activity incubated for 30 mins by microplate reader analysis (reference value: 459.6 +/- 32.152 mU/ml); type: functional; details: dose 0.5 mM
[12] = tested on: SH-SY5Y; test: Neuroprotective activity against amyloid beta 1-42-treated human SH-SY5Y cells assessed as reduction in beta amyloid aggregation by Congo Red dye based analysis relative to control; type: functional; parameters: scale not given: the % may be the effect or the level left; procedure, shortened: as §1
[13] = tested on: SH-SY5Y; test: Neuroprotective activity against amyloid beta 1-42-treated human SH-SY5Y cells assessed as increase in cell viability at 50 ug/ml incubated for 24 hrs by MTT assay relative to control; details: dose 50 µg/ml

Acetylcholinesterase, sequence (P22303 whole entry): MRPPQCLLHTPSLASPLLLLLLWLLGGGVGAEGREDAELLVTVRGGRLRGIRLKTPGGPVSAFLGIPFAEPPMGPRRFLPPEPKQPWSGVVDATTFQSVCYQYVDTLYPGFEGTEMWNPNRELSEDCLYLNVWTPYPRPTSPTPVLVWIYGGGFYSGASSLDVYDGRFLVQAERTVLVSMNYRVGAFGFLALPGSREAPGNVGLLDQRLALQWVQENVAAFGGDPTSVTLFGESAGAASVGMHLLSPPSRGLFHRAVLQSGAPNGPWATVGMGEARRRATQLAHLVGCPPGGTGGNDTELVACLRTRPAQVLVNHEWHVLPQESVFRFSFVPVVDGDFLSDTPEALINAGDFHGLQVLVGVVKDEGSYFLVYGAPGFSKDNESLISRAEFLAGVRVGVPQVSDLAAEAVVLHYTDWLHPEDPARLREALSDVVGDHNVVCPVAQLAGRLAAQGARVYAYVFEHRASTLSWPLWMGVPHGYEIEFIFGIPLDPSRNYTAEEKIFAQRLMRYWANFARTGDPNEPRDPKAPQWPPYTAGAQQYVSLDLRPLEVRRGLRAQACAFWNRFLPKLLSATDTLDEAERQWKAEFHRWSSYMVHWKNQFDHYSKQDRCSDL

| SMILES | pIC50 [1] | pIC50 [2] | Activity [3] | Activity [4] | Activity [5] | Activity [6] [RFU] | Activity [7] [%] | Activity [8] | Activity [9] | Activity [10] | Activity [11] [mU/ml] | Activity [12] [%] | Activity [13] [%] |
| --- | --- | --- | --- | --- | --- | --- | --- | --- | --- | --- | --- | --- | --- |
| Brc1ccc(-c2csc(/C=C/c3ccccc3)n2)cc1 | 3.64 | 4.35 | 0.017 | 9 | 4 | 17.41 | ~30 | 5 | Active | Active | 375.6 |  |  |
| COc1ccc(/C=C/c2nc(-c3ccc(OC)cc3)cs2)cc1 | 3.71 | 4.11 | 0.017 | 5 | 6 | 14.13 |  | 6 | Active |  | 397.6 | >80 | ~34 |

— ChEMBL document CHEMBL5329218, “Novel styryl-thiazole hybrids as potential anti-Alzheimer's agents” (RSC Med Chem, 2023)
